# Published values collected from several papers.
# Protocols differ between the studies behind these lines.
# Target: Serine/threonine-protein kinase pim-2 (PIM2, Homo sapiens, UniProt Q9P1W9)
SMILES,assay,setting,remaining binding
C=CC(=O)N1CCC(C(=O)NCC(=O)N2CCN(c3nc(-c4cnc(N)nc4C(F)F)nc(N4CCOCC4)n3)CC2)CC1,"binding, competition with immobilised ligand",1 µM,82%
N[C@H]1CCN(c2nccc(-c3cnn4ncccc34)n2)C1,binding,1 µM,98%
FC(F)(F)Oc1cccc(-c2cnc3ccc(-c4ccncc4)nn23)c1,"cell-free assay, competition with immobilised ligand",5 µM,45%
c1ccc(N2CCN(Cc3nc4ccccc4[nH]3)CC2)nc1,"binding, competition with immobilised ligand",1 µM,85%
C[C@H]1CCN(c2nccc(-c3cnn4ncccc34)n2)C1,binding,1 µM,81%
CN(C)c1ncnc(-c2ccc3nc(Nc4cc(CN5CCN(C(=O)CC(F)(F)F)CC5)ccn4)[nH]c3c2)c1Cl,"cell-free assay, competition with immobilised ligand",1 µM,100%
COc1cnc(Nc2cccc(S(N)(=O)=O)c2)nc1N1CCN(c2ccccc2)CC1,"binding, competition with immobilised ligand",1 µM,100%
C[C@@H]1CN(c2ccc3ncc(-c4ccc5[nH]nc(C6CC6)c5c4)n3n2)C[C@H](C)O1,"binding, competition with immobilised ligand",0.5 µM,3.5%
Cc1cnc(Nc2ccc(C(=O)N3CCC(N4CCCC4)CC3)cc2)nc1-c1cc2ccccc2s1,"binding, competition with immobilised ligand",1 µM,100%
O=C(NCC1CCOCC1)c1n[nH]cc1NC(=O)c1c(F)cccc1F,"binding, competition with immobilised ligand",1 µM,91%
CCCOc1ccc([C@@H]2[C@@H](C(=O)O)[C@H](c3ccc4c(c3)OCO4)CN2CC(=O)Nc2c(CC)cccc2CC)cc1,"cell-free assay, competition with immobilised ligand",1 µM,99%
Cc1cnn2ncc(-c3ccnc(N(C)C)n3)c2c1,binding,1 µM,84%
CO[C@@H](C)c1c(Nc2ccc([C@@H](N(C)C(=O)C3CCS(=O)(=O)CC3)C(F)(F)F)cc2)cnc2cc(Cl)nn12,"cell-free assay, competition with immobilised ligand",1 µM,95%
CN(C)c1nccc(-c2cnn3ncccc23)n1,binding,1 µM,78%
CN(C(=O)c1ccccc1)c1cc(N(C)c2ccc3c(c2)CCc2ccc(C(=O)NCCN4CCOCC4)cc2C3=O)ccc1F,"cell-free assay, competition with immobilised ligand",1 µM,72%
c1cnn2ncc(-c3ccnc(N4CCC45COC5)n3)c2c1,binding,1 µM,64%
CCN1CCN(Cc2ccc(C(=O)Nc3ccc(C)c(Oc4ccc5c(c4)CC(=O)N5)c3)cc2C(F)(F)F)CC1,"binding, competition with immobilised ligand",1 µM,97%
O=C(NCCCN1CCOCC1)c1ccc(Nc2ncc(Cl)c(-c3ccc(Cl)s3)n2)cc1,"binding, competition with immobilised ligand",1 µM,100%
CN(C)CC#Cc1ccc(OCCCc2sc(N3CCc4cccc(C(=O)Nc5nc6ccccc6s5)c4C3)nc2C(=O)O)c(F)c1,"cell-free assay, competition with immobilised ligand",1 µM,100%
F[C@@H]1CCN(c2nccc(-c3cnn4ncccc34)n2)C1,binding,1 µM,100%
Nc1ncc2c(n1)-c1c([nH]c3ccc(C#CC4CC4)cc13)CCCC2,"binding, competition with immobilised ligand",1 µM,95%
O=C(c1ccc(Nc2ncc(Cl)c(-c3ccc(Cl)s3)n2)cc1)N1CCC(N2CCCC2)CC1,"binding, competition with immobilised ligand",1 µM,100%
CCC(=O)N[C@@H]1CC[C@H](C(=O)N(C)c2ccc(-c3nc4ccccc4o3)cc2)C1,"cell-free assay, competition with immobilised ligand",1 µM,100%
CC(C)(C)c1ccc(-c2nc(CBr)nn2-c2cccc(O)c2)cc1,"cell-free assay, competition with immobilised ligand",10 µM,81%
